Consider 37 compounds from ChEMBL document CHEMBL2440016, “Targeting the human parasite Leishmania donovani: discovery of a new promising anti-infectious pharmacophore in 3-nitroimidazo[1,2-a]pyridine series” (Bioorg Med Chem, 2013).

Data set [1] in a line: Selectivity index, ratio of CC50 for human HepG2 cells to IC50 for Leishmania donovani MHOM/IN/00/DEVI. It counts as functional. The method in brief:
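SI = HepG2 CC50 / L. donovani IC50.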

Data set [2] in a line: Cytotoxicity against human HepG2 cells after 72 hrs by MTT assay. It counts as cell-based. The following applies: HepG2 cells. In short, it runs like this:
(§1)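 Cells plated in RPMI with 10% FCS, L-glutamine and penicillin/streptomycin, 24 h at 37 °C, 6% CO2. Compound dilutions then added for 72 h. MTT 0.5 mg/mL in PBS for 2 h, formazan dissolved in DMSO, A570 with 630 nm reference. Viability taken as % of untreated control. Doxorubicin served as positive control. CC50 from the dose-response curve.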
On the technique in general: Formazan colour is commonly taken as a measure of viable cells.

Data set [3] in a line: Selectivity index, ratio of CC50 for mouse J774.1 cells to IC50 for Leishmania donovani MHOM/IN/00/DEVI. It counts as functional.
The nature of data set [4]: Cytotoxicity against mouse J774.1 cells after 72 hrs by MTT assay. In kind it is cell-based. As to conditions: J774.1 cells. In short, it runs like this:
as §1

In a further data set the test system is Leishmania donovani. The experiment in a line: Antimicrobial activity against Leishmania donovani MHOM/IN/00/DEVI promastigotes after 72 hrs by MTT assay. The following applies: Leishmania donovani, MHOM/IN/00/DEVI, 72 h; read-out: IC50. It counts as functional, organism-based. The method in brief:
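Log-phase promastigotes in Schneider's medium with 20% FCS, 2 mM L-glutamine and penicillin/streptomycin, at 10⁶ parasites/mL. Compound dilutions run in duplicate, final DMSO <0.5%, 72 h at 27 °C. MTT 0.5 mg/mL for 6 h at 27 °C, formazan dissolved in DMSO, A570.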

With `COc1cc(-c2ccc3nc(CS(=O)(=O)c4ccccc4)c([N+](=O)[O-])n3c2)cc(OC)c1OC`, the entries for the “Ratio CC50/IC50” value in data set [1] and in data set [3] were under 0.7 and under 0.1, respectively. The results for the CC50 at 72 h in data set [2] and in data set [4] were 34.7 µM and 5 µM, respectively. The IC50 (as a rule, the midpoint of a concentration-inhibition curve) in the data set with Leishmania donovani is over 50 µM.
Regarding `O=[N+]([O-])c1c(CS(=O)(=O)c2ccc(Br)cc2)nc2ccc(Br)cn12`, the “Ratio CC50/IC50” value in data set [1] amounted to 1.6; in data set [3], 1.1. Moreover, the results for the CC50 at 72 h in data set [2] and in data set [4] were 39 µM and 28.2 µM, respectively. The IC50 in the data set on Leishmania donovani is 24.3 µM.
Take `Cc1ccccc1-c1ccc2nc(CS(=O)(=O)c3ccccc3)c([N+](=O)[O-])n2c1`: the CC50 (as a rule, the concentration at which the toxic effect on the cells reaches its halfway point) at 72 h in data set [2] is over 9.4 µM; in data set [4] it was 5 µM. Moreover, the “Ratio CC50/IC50” value in data set [3] is recorded as under 0.5. Besides, the IC50 with Leishmania donovani is over 10 µM.
As to `O=S(=O)(Cc1cn2ccccc2n1)c1ccccc1`, the CC50 at 72 h in data set [2] and in data set [4] was over 100 µM each time. In the data set on Leishmania donovani, the IC50 is over 50 µM.
Consider `c1ccn2ccnc2c1`, for which the CC50 at 72 h in data set [2] and in data set [4] was over 100 µM in each case. Besides, in the data set with Leishmania donovani, the IC50 was over 50 µM.
On to `Cc1ccc(S(=O)(=O)Cc2nc3ccc(I)cn3c2[N+](=O)[O-])cc1`, for which the “Ratio CC50/IC50” value in data set [1] is reported as over 1.3; in data set [3], 0.9. Further, the CC50 at 72 h in data set [2] was over 50 µM; in data set [4] it was 34.8 µM. For the same compound, the IC50 in the data set on Leishmania donovani came to 39.2 µM.
Take `O=[N+]([O-])c1c(CS(=O)(=O)c2ccc(F)cc2)nc2ccc(Br)cn12`: the half-maximal cytotoxic concentration (CC50) at 72 h was over 100 µM in data set [2] and over 92.8 µM in data set [4]. Also, the IC50 in the data set on Leishmania donovani is over 50 µM.
Regarding `Cc1ccc(S(=O)(=O)Cc2cn3cc(I)ccc3n2)cc1`, the figures for the CC50 at 72 h in data set [2] and in data set [4] were over 12.5 µM and 25 µM, respectively. Also, the “Ratio CC50/IC50” value in data set [3] is reported as under 0.5. In the data set with Leishmania donovani, the IC50 is over 50 µM.
Regarding `O=[N+]([O-])c1c(CS(=O)(=O)c2ccc(C(F)(F)F)cc2)nc2ccc(Br)cn12`, the “Ratio CC50/IC50” value in data set [1] is given as under 0.6. Moreover, the values for the CC50 at 72 h in data set [2] and in data set [4] were 31.7 µM and over 25 µM, respectively. In addition, the IC50 in the data set with Leishmania donovani is over 50 µM.
For the compound `Cc1ccc(S(=O)(=O)Cc2nc3ccc(Br)cn3c2[N+](=O)[O-])cc1`, the “Ratio CC50/IC50” value is recorded as 0.13 in data set [1] and 1 in data set [3]. Also, the CC50 at 72 h in data set [2] amounted to 5.9 µM; in data set [4], 44.3 µM. In addition, the IC50 in the data set on Leishmania donovani came to 44.1 µM.
On the same counts, the results for `O=[N+]([O-])c1c(CS(=O)(=O)c2ccc(I)cc2)nc2ccc(Br)cn12` are under 0.4, under 0.3, 20.3 µM, 16.2 µM and over 50 µM.
For `O=S(=O)(Cc1cn2cc(Cl)ccc2n1)c1ccc(Cl)cc1`, in that order: under 1.4, under 1.3, 71.5 µM, 68.7 µM and over 50 µM.
`COc1ccc(S(=O)(=O)Cc2nc3ccc(Br)cn3c2[N+](=O)[O-])cc1`: the CC50 at 72 h is over 100 µM in data set [2] and over 92.5 µM in data set [4]. Also, in the data set on Leishmania donovani, the IC50 was over 50 µM.
As for `ClCc1cn2cc(Br)ccc2n1`, the cytotoxic concentration (CC50) at 72 h in data set [2] is over 100 µM; in data set [4], 68.4 µM. Further, the “Ratio CC50/IC50” value in data set [3] is on record as under 1.4. Further, in the data set with Leishmania donovani, the IC50 is over 50 µM.
On to `O=[N+]([O-])c1c(CS(=O)(=O)c2ccc(Cl)cc2)nc2ccc(Cl)cn12`, for which the “Ratio CC50/IC50” value in data set [1] is listed as 1.1; in data set [3] it was 1.8. The CC50 at 72 h in data set [2] was over 25 µM; in data set [4] it was 42.4 µM. The IC50 in the data set with Leishmania donovani is 23 µM.
Regarding `O=[N+]([O-])c1c(CS(=O)(=O)c2ccc(-c3ccccc3)cc2)nc2ccc(Br)cn12`, the results for the CC50 at 72 h in data set [2] and in data set [4] were over 100 µM and 54.4 µM, respectively. In data set [3], the “Ratio CC50/IC50” value is given as under 1.1. For the same compound, the IC50 in the data set with Leishmania donovani is over 50 µM.
Consider `O=[N+]([O-])c1c(CS(=O)(=O)c2ccc(Cl)cc2)nc2ccc(Br)cn12`, for which the “Ratio CC50/IC50” value in data set [1] is listed as 0.12; in data set [3], 1.1. In addition, the figures for the CC50 at 72 h in data set [2] and in data set [4] were 5.5 µM and 51.1 µM, respectively. Besides, the IC50 in the data set with Leishmania donovani worked out at 45.4 µM.
In the case of `ClCc1cn2ccccc2n1`, the CC50 at 72 h in data set [2] and in data set [4] was over 100 µM each time. In addition, the IC50 in the data set with Leishmania donovani is over 50 µM.
As for `Cc1nc2ccccn2c1[N+](=O)[O-]`, the CC50 at 72 h in data set [2] and in data set [4] was over 100 µM each time. In the data set on Leishmania donovani, the IC50 was over 50 µM.
`Cc1ccc(S(=O)(=O)Cc2cn3cc(Br)ccc3n2)cc1`: the “Ratio CC50/IC50” value in data set [1] is on record as under 0.6; in data set [3], under 0.4. The figures for the CC50 at 72 h in data set [2] and in data set [4] were 28.9 µM and 20.9 µM, respectively. For the same compound, the IC50 with Leishmania donovani is over 50 µM.
Turning to `O=[N+]([O-])c1c(CSc2ccccc2)nc2ccc(Br)cn12`, in data set [1], the “Ratio CC50/IC50” value is on record as under 0.05. In addition, the CC50 at 72 h is 0.53 µM in data set [2] and over 6 µM in data set [4]. Further, the IC50 in the data set with Leishmania donovani is over 10 µM.
On to `O=S(=O)(Cc1cn2cc(Br)ccc2n1)c1ccccc1`, for which the figures for the “Ratio CC50/IC50” value in data set [1] and in data set [3] were 0.15 and under 0.1, respectively. Besides, the CC50 at 72 h is 7.3 µM in data set [2] and 6.4 µM in data set [4]. The IC50 with Leishmania donovani was over 50 µM.
For the compound `O=[N+]([O-])c1c(CS(=O)(=O)c2ccccc2)nc2ccc(I)cn12`, the “Ratio CC50/IC50” value in data set [1] is on record as over 7.9; in data set [3], 2.1. Further, the CC50 at 72 h in data set [2] was over 100 µM; in data set [4], 27 µM. For the same compound, in the data set with Leishmania donovani, the IC50 was 12.6 µM.
For the compound `CS(=O)(=O)Cc1nc2ccc(Br)cn2c1[N+](=O)[O-]`, the CC50 at 72 h in data set [2] and in data set [4] was over 100 µM throughout. Also, the IC50 in the data set on Leishmania donovani was over 50 µM.
As to `O=[N+]([O-])c1c(CCl)nc2ccccn12`, the figures for the “Ratio CC50/IC50” value in data set [1] and in data set [3] were 0.6 and 0.3, respectively. The CC50 at 72 h in data set [2] was determined as 8.7 µM; in data set [4] it was 4.8 µM. In addition, in the data set with Leishmania donovani, the IC50 worked out at 15.1 µM.
On the same counts, the results for `O=S(=O)(Cc1cn2cc(Cl)ccc2n1)c1ccccc1` are under 0.3, under 0.3, 16.5 µM, 13.3 µM and over 50 µM.
For the compound `O=[N+]([O-])c1c(CS(=O)(=O)c2ccccc2)nc2ccccn12`, the 50% cytotoxic concentration (CC50) at 72 h is over 62.5 µM in data set [2] and over 100 µM in data set [4]. Besides, the 50% inhibitory concentration (IC50) with Leishmania donovani is over 50 µM.
For the compound `COc1cccc2c1C(=O)c1c(O)c3c(c(O)c1C2=O)C[C@@](O)(C(=O)CO)C[C@@H]3O[C@H]1C[C@H](N)[C@H](O)[C@H](C)O1` [DOXORUBICIN], the cytotoxic concentration (CC50) at 72 h in data set [4] stood at 0.02 µM.
As for `O=[N+]([O-])c1c(CS(=O)(=O)c2ccc(Cl)cc2)nc2ccc(I)cn12`, the “Ratio CC50/IC50” value in data set [1] was over 1.7; in data set [3], 1.5. Moreover, the CC50 at 72 h is over 50 µM in data set [2] and 43.6 µM in data set [4]. The IC50 with Leishmania donovani is 29.1 µM.
In the case of `Cc1ccc(S(=O)(=O)Cc2nc3ccc(Cl)cn3c2[N+](=O)[O-])cc1`, the CC50 at 72 h in data set [2] was over 100 µM; in data set [4] it was over 94 µM. The IC50 in the data set on Leishmania donovani is over 50 µM.
With `O=S(=O)(Cc1cn2cc(I)ccc2n1)c1ccccc1`, the “Ratio CC50/IC50” value in data set [1] and in data set [3] was under 0.1 each time. For the same compound, the CC50 at 72 h in data set [2] was 5 µM; in data set [4] it was 5.2 µM. For the same compound, the IC50 with Leishmania donovani is over 50 µM.
`Cc1ccc(S(=O)(=O)Cc2cn3cc(Cl)ccc3n2)cc1`: the “Ratio CC50/IC50” value in data set [1] amounted to 2; in data set [3], 0.9. Moreover, the cytotoxic concentration (CC50) at 72 h was determined as 68.3 µM in data set [2] and 33.3 µM in data set [4]. In the data set on Leishmania donovani, the IC50 is 33.5 µM.
Take `O=S(=O)(Cc1cn2cc(Br)ccc2n1)c1ccc(Cl)cc1`: the “Ratio CC50/IC50” value in data set [1] is given as under 0.5; in data set [3], under 0.9. For the same compound, the CC50 at 72 h in data set [2] is 23 µM; in data set [4] it was 43.9 µM. Further, the IC50 in the data set on Leishmania donovani was over 50 µM.
In the case of `O=[N+]([O-])c1c(CCl)nc2ccc(Br)cn12`, the “Ratio CC50/IC50” value is given as 1.6 in data set [1] and 0.5 in data set [3]. The CC50 at 72 h amounted to 15.6 µM in data set [2] and 4.9 µM in data set [4]. Moreover, in the data set on Leishmania donovani, the IC50 was determined as 9.6 µM.
For the compound `O=[N+]([O-])c1cnc2ccccn12`, the CC50 at 72 h in data set [2] and in data set [4] was over 100 µM throughout. Moreover, the IC50 with Leishmania donovani was over 50 µM.
In the case of `O=[N+]([O-])c1c(CS(=O)(=O)c2ccccc2)nc2ccc(Cl)cn12`, the “Ratio CC50/IC50” value in data set [1] and in data set [3] was over 5.5 in each case. In addition, the CC50 at 72 h in data set [2] and in data set [4] was over 100 µM each time. For the same compound, the IC50 with Leishmania donovani is 18.2 µM.
As to `O=S(=O)(Cc1cn2cc(I)ccc2n1)c1ccc(Cl)cc1`, the “Ratio CC50/IC50” value in data set [1] and in data set [3] was under 0.8 throughout. The CC50 at 72 h in data set [2] was determined as 39.1 µM; in data set [4], 44.2 µM. Besides, the IC50 in the data set on Leishmania donovani was over 50 µM.
